This is a sample that favours compounds with a hit; in the whole collection about 1.2% have one here.
HKDC1 inhibitor: HKDC1 hexokinase inhibitors, primary screen, biochemical, fluorescence, uHTS; Q2TB90; recombinant HKDC1, G6PDH/diaphorase resazurin coupled fluorescence; inhibition, % at 20 µM; 340,000 tested, 0.16% active; AID 493160, 2011;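 active = inhibition above about 35% when tested at 20 µM, limit read from the data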;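 note: plate controls were DMSO wells with enzyme for no effect and DMSO wells lacking enzyme for full effect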
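Test system: HK5 enzyme. Quantity: 5 µg/mL HK5 final. Reagent: glucose and ATP substrates. Schedule: 90 min reaction incubation at room temperature, dark. Technique: resazurin-to-resorufin fluorescence via G6PDH and diaphorase coupling, 525/613 nm. Control set: DMSO wells with and without enzyme mix.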
TbHK1 inh: Trypanosoma brucei hexokinase 1 inhibitors, primary screen, biochemical, G6PDH-coupled NADH absorbance, MLSCN library; AID 1430, 2008; recombinant TbHK1, G6PDH-coupled NADH A340; 220,000 tested, 0.11% active; hexokinase 1 [Trypanosoma brucei]; inhibition, % at 10 µM;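 active = inhibition of 50% or more in the single-dose primary screen; inactive = inhibition below 50%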
HSV augment: enhancers of HSV replication in host cells, fold increase, host cell viability | HSV replication augmentation in cells | maximum fold increase | 220,000 tested, 0.005% active | AID 1956, 2009; in the data active = maximum fold increase above about 1.5; tested in PC3 cells
Dynein cargo inh: inhibitors of GR-EGFP nuclear translocation, primary screen, dynein cargo transport inhibitor project, imaging, high-content, 3617.4 mouse cells; AID 1381, 2008; test concentration mostly 20 µM; stimulated with dexamethasone, 1 µM; active compounds read low; 220,000 tested, 0.47% active; z-score, hits read low;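 active = plate z-score of nuclear minus cytoplasmic receptor signal below a set negative limit, without overly bright fluorescence or cell loss, cut at about -3.5 in these data, passing the limit was not always enough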;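 note: z-score of nuclear minus cytoplasmic ring GR-EGFP intensity difference per well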
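Buffer or medium: Induction medium lacking tetracycline, stripped serum | Also added: Dexamethasone agonist, 1.0 µM final, for 30 min | Timing: 48 h induction, 1 h compound, 30 min dex at 37 °C | Detection: Formaldehyde fixation, Hoechst nuclear stain, 10x automated fluorescence imaging | Measure: Nuclear versus cytoplasmic GR-EGFP signal, averaged per well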
PERK inhibitor: block of dimerizer-induced PERK translation repression, primary screen, PERK inhibitor project, CHO PERK-DD cells, SEAP luminescence, HTS | AID 1416, 2008 | 220,000 tested, 0.17% active | inhibition, % at 5.6 µM | CHO PERK-DD fusion, SEAP luminescence translation reporter;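 active = inhibition above the mean inhibition of all tested compounds plus 3 SD, set separately per screening campaign, cut at about 2.9% in these data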;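 note: PERK kinase domain activated by AP20187 dimerizer at 100 nM; 0% = DMSO with dimerizer and 100% = rapamycin at 8.4 µM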
Target sequence (Q9NZJ5 whole entry, looked up, the tested form may be a part): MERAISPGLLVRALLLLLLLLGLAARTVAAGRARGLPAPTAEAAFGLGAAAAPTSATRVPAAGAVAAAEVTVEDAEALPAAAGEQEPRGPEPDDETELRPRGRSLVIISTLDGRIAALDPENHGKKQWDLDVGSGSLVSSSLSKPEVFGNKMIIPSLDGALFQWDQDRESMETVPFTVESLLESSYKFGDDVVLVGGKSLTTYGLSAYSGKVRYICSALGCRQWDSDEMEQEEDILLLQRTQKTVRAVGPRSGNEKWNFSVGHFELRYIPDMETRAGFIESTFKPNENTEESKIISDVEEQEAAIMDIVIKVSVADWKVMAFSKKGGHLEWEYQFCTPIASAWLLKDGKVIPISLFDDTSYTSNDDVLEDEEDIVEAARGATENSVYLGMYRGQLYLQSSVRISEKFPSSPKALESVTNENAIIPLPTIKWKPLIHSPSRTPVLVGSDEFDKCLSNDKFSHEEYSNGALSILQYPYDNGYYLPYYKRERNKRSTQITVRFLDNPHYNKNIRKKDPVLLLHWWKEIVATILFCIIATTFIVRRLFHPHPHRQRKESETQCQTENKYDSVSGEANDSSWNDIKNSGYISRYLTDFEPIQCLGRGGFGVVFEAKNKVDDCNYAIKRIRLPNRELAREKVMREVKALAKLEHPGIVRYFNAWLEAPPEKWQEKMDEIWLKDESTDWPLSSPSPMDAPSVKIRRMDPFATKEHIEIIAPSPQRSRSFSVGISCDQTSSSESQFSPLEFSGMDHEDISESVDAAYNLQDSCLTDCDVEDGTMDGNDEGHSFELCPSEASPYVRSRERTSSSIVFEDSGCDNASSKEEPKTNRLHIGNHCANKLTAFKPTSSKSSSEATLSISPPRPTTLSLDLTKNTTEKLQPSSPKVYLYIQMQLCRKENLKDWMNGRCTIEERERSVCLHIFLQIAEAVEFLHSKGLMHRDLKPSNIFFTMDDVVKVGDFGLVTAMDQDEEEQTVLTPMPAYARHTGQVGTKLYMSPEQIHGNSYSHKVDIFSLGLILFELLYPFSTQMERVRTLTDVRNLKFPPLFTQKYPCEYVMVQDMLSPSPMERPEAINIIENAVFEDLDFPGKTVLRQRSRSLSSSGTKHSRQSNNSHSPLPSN
Autophagy mod: autophagy modulators in MEF cells, primary screen, imaging, high-content, MEF GFP-LC3. calls only at 10 µM (by protocol). 190,000 tested, 0.98% active. MEF GFP-LC3 puncta imaging; test concentration mostly 10 µM;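 active = percentage of spot-positive cells more than 3 SD above its plate mean, without a fluorescence outlier flag or 80% toxicity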;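 note: spot-positive cell cutoff set from DMSO-treated cells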
* marks the source's active call; other numbers are inactive results.

CCC(=O)NCCc1cc2ccc(C)cc2[nH]c1=O was read as HKDC1 inhibitor -3, TbHK1 inh -9, HSV augment inactive, Dynein cargo inh -0.29, PERK inhibitor 3.3* and Autophagy mod inactive.
Screening CC(C)N(C(=O)/C=C/c1cccc([N+](=O)[O-])c1)C(C)C returned HKDC1 inhibitor -8, TbHK1 inh -5, HSV augment inactive, Dynein cargo inh -0.96, PERK inhibitor 3.6* and Autophagy mod inactive.
For CN(CC(=O)Nc1cccc(F)c1)C(=O)CC1CC2CCC1C2 (configuration not stated) the results were HKDC1 inhibitor -3.
Screening O=C(Cc1csc(Nc2nc(=S)[nH]c3ccccc23)n1)N1CCN(c2cccc(C(F)(F)F)c2)CC1 returned HKDC1 inhibitor -6, TbHK1 inh -6, HSV augment inactive, Dynein cargo inh 1.7, PERK inhibitor 0 and Autophagy mod active.
`O=C1CC(N2CCOCC2)C(=O)N1CCN1C(=O)CC(N2CCOCC2)C1=O` (configuration not stated) gave HKDC1 inhibitor 1, TbHK1 inh 33, HSV augment inactive, Dynein cargo inh 0.73, PERK inhibitor 1 and Autophagy mod inactive.
Screening COc1ccc(S(=O)(=O)NCC2CCCN(C(=O)c3sccc3C)C2)cc1 (configuration not stated) returned HKDC1 inhibitor -10, TbHK1 inh 3, HSV augment inactive, Dynein cargo inh -0.88, PERK inhibitor -1 and Autophagy mod active.
For CCCN1C(=O)/C(=C/c2c(NCCCOCC)nc3c(C)cccn3c2=O)SC1=S the results were HKDC1 inhibitor -2, TbHK1 inh 9, HSV augment inconclusive, Dynein cargo inh -1.5, PERK inhibitor 1 and Autophagy mod active.
`COc1ccc(CC(=O)N(C)CC(=O)Nc2ccc(F)cc2)cc1S(=O)(=O)N1CCOCC1` gave HKDC1 inhibitor -4.
`COc1ccc(C2C(C(C)=O)=C(C)Nc3ncnn32)cc1OC` (configuration not stated) gave HKDC1 inhibitor -4, TbHK1 inh -14, HSV augment inactive, Dynein cargo inh -0.09, PERK inhibitor 1 and Autophagy mod inactive.
For O=C(CN1CCCC1)Nc1ccc(-c2nc3cc(NC(=O)CN4CCCC4)ccc3o2)cc1 the results were HKDC1 inhibitor 1, TbHK1 inh -33, HSV augment inactive, Dynein cargo inh 0.73, PERK inhibitor -1 and Autophagy mod active.
For COCCNC(=O)/C(C#N)=C/c1ccc(O)c([N+](=O)[O-])c1 the results were HKDC1 inhibitor -7, TbHK1 inh -27, HSV augment inactive, Dynein cargo inh 1.7, PERK inhibitor 0 and Autophagy mod inactive.
Screening CCC(=O)N1CCN(c2ccc(NC(=S)NC(=O)C(C)C)cc2)CC1 returned HKDC1 inhibitor -1, TbHK1 inh -1, HSV augment inactive, Dynein cargo inh 0.28, PERK inhibitor 1 and Autophagy mod active.
Screening Cc1cc(C)n(-c2ccc(F)cc2CN2CCN(C3CCCC3)C(CCO)C2)n1 (configuration not stated) returned HKDC1 inhibitor -2, TbHK1 inh 4, HSV augment inactive, Dynein cargo inh -0.18, PERK inhibitor 0 and Autophagy mod active.
Screening COc1cc(C=c2c3ccccc3n3c2cc(-c2ccccc2)[n+]3C)cc(OC)c1OC returned HKDC1 inhibitor 27.
`CSc1ncc(Cl)c(C(=O)Nc2sc3c(c2C(=O)NCc2ccco2)CCCC3)n1` gave TbHK1 inh 4, HSV augment inactive, Dynein cargo inh -0.46, PERK inhibitor 0 and Autophagy mod active.
COc1ccc(NS(=O)(=O)c2cc(NC(=O)c3nc4nc(C)cc(C)n4n3)ccc2C)cc1 was read as HKDC1 inhibitor 0, TbHK1 inh -5, HSV augment inactive, Dynein cargo inh -0.35, PERK inhibitor 0 and Autophagy mod active.
Screening C[C@H](NC(=O)c1cccc([N+](=O)[O-])c1)C(=O)OCC(=O)c1ccccc1Br returned HKDC1 inhibitor -3.
Screening Cc1ccc(NC(=O)c2cc(N3C(=O)CCC3=O)ccc2N2CCOCC2)cc1 returned HKDC1 inhibitor 12, TbHK1 inh -13, HSV augment inactive, Dynein cargo inh 1.6, PERK inhibitor 0 and Autophagy mod active.
`O=C1NC(c2cccnc2)C(C(=O)c2cccs2)C(O)(C(F)(F)F)N1` (configuration not stated) gave HKDC1 inhibitor 0, TbHK1 inh 0, HSV augment inactive, Dynein cargo inh 0.027, PERK inhibitor 1 and Autophagy mod inactive.
Screening COc1cc(N2CCCC2)c(OC)cc1/C=C(/C#N)c1ccc(F)cc1 returned HKDC1 inhibitor 10, TbHK1 inh -6, HSV augment inconclusive, Dynein cargo inh -2.2, PERK inhibitor 1 and Autophagy mod active.
`CCc1cc(=O)oc2c(C)c(OC(C)C(=O)NCCCn3ccnc3)ccc12` (configuration not stated) gave HKDC1 inhibitor -6.
For CC(=NNC(=O)C(C)SC(C)C(=O)NN=C(C)c1cccnc1)c1cccnc1 (configuration not stated) the results were HKDC1 inhibitor -10.
For O=[N+]([O-])c1cccc(/C=C/c2nc(C=Nc3ccc4ccccc4c3)c(O)o2)c1 the results were HKDC1 inhibitor 0, TbHK1 inh -7, Dynein cargo inh -0.79, PERK inhibitor 0 and Autophagy mod active.
For Cc1nnc(NC(=O)C2CSC3(C)CCC(=O)N23)s1 (configuration not stated) the results were HKDC1 inhibitor -1.
For COC(=O)C(C(=O)OC)C1C=CCN(C(C)=O)C1 (configuration not stated) the results were HKDC1 inhibitor 4.
`Cn1c(=O)oc2cc(S(=O)(=O)Nc3ccc(F)cc3)ccc21` gave HKDC1 inhibitor -2.
`CCOc1ccc(N2CCc3c(C)nc(SC)nc32)cc1` gave HKDC1 inhibitor -6, TbHK1 inh -3, HSV augment inactive, Dynein cargo inh -1.3, PERK inhibitor 1 and Autophagy mod inactive.
`COCCOC(=O)c1[nH]c2c(c1C)C(=O)CC(c1cccs1)C2` (configuration not stated) gave HKDC1 inhibitor -5, TbHK1 inh -2, HSV augment inactive, Dynein cargo inh 1.5, PERK inhibitor 0 and Autophagy mod active.
